A word on the IC50: it is the midpoint of a concentration-inhibition curve. The Emax is the maximal effect, on the per cent scale that the assay sets. For orientation: Ki means a measure of affinity in units of concentration, obtained from inhibition or displacement. Low readings indicate a stronger hold on the target, high ones a looser hold on the target.

Here are results for 7 molecules from ChEMBL document CHEMBL1765015, “Discovery of a potent and efficacious peptide derivative for δ/μ opioid agonist/neurokinin 1 antagonist activity with a 2',6'-dimethyl-L-tyrosine: in vitro, in vivo, and NMR-based structural studies” (J Med Chem, 2011).

Series [1] concerns the target Substance-P receptor (Homo sapiens, UniProt P25103). The series is described as follows: Displacement of [3H]substance P from human NK1 receptor expressed in CHO cells. It counts as cell-based. A general note: Loss of bound radioactivity is the signal in a displacement assay; it reports binding, not function.
For series [2], the target named is T1, Delta-type opioid receptor (Homo sapiens, UniProt P41143). The series is described as follows: Agonist activity at human opioid delta receptor expressed in mouse HN9.10 cells assessed as [35S]GTPgammaS binding. It counts as functional, cell-based. In a few lines: (§1)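 [35S]GTPγS binding on membranes of HN9.10 cells stably expressing human DOR or rat MOR, about 1 pmol receptor/mg membrane protein. logEC50 from non-linear regression of at least two independent experiments in duplicate; EC50 is the antilog. Emax given as percent stimulation.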
T1 sequence (P41143 whole entry): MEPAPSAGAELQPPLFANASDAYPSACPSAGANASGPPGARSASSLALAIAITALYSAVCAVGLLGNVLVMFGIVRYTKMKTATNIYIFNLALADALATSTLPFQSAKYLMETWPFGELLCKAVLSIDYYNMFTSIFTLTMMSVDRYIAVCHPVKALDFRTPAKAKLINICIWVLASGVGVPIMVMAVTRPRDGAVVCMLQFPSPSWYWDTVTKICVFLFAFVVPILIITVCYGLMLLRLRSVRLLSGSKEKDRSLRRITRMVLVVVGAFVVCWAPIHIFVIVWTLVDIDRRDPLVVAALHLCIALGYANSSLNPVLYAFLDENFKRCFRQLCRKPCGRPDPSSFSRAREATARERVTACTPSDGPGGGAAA
Background: GTPγS is a poorly hydrolysed GTP analogue; its binding reports G protein activation.

The target in series [3] is T1, Delta-type opioid receptor. Nature of the series: Displacement of [3H]DPDPE from human delta opioid receptor expressed in mouse HN9.10 cells. It counts as cell-based.
Series [4] addresses Substance-P receptor (Cavia porcellus) (UniProt P30547). The series is described as follows: Antagonist activity at NK1 receptor in guinea pig ileum assessed as inhibition of substance P-induced muscle contraction. It counts as functional, tissue-based.
The target in series [5] is T2, Mu-type opioid receptor (Rattus norvegicus, UniProt P33535). The series is described as follows: Displacement of [3H]DAMGO from rat mu opioid receptor expressed in mouse HN9.10 cells. Format: cell-based.
T2 sequence (P33535 whole entry): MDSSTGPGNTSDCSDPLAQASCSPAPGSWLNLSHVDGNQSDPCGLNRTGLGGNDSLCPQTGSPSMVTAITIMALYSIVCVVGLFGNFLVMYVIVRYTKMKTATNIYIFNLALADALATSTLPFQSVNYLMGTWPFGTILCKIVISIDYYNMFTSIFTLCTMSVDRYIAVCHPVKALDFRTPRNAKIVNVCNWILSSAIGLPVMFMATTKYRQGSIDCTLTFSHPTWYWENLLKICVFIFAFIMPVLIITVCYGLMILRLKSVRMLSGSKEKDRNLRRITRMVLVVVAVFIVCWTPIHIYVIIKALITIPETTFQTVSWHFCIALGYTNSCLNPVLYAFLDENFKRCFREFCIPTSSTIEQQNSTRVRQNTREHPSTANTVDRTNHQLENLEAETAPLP
For series [6], the target named is T2, Mu-type opioid receptor. Nature of the series: Agonist activity at rat mu opioid receptor expressed in mouse HN9.10 cells assessed as [35S]GTPgammaS binding. Format: functional, cell-based.
Series [7] concerns the target Mu-type opioid receptor (Cavia porcellus, UniProt P97266). The series is described as follows: Agonist activity at mu opioid receptor in guinea pig ileum assessed as inhibition of electrically-stimulated muscle contraction. It counts as functional, tissue-based.
Series [8] concerns the target Delta-type opioid receptor (Mus musculus, UniProt P32300). Nature of the series: Agonist activity at delta opioid receptor in mouse vas deferens assessed as inhibition of electrically-stimulated muscle contraction. It counts as functional, tissue-based.
Series [9] addresses T1, Delta-type opioid receptor. The series is described as follows: Agonist activity at human opioid delta receptor expressed in mouse HN9.10 cells assessed as [35S]GTPgammaS binding relative to control. It counts as functional, cell-based. In a few lines:
as §1

Series [10] deals with Substance-P receptor (Rattus norvegicus, UniProt P14600). The series is described as follows: Displacement of [3H]substance P from rat NK1 receptor expressed in CHO cells. Format: cell-based.
Chain of Substance-P receptor (Rattus norvegicus, UniProt P14600) (P14600 whole entry): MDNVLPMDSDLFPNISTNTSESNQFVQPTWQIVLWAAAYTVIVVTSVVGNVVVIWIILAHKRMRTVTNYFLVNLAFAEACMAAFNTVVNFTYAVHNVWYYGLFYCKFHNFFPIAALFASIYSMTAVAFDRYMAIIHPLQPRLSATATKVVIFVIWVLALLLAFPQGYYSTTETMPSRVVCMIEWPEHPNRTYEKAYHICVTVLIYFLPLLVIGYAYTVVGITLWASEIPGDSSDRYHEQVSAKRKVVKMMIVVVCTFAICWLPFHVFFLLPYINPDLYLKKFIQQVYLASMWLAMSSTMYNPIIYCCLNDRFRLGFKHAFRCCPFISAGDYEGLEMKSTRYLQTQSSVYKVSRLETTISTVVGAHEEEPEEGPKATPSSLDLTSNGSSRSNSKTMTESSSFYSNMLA
The target in series [11] is Mu-type opioid receptor (Rattus norvegicus) (UniProt P33535). Nature of the series: Agonist activity at rat mu opioid receptor expressed in mouse HN9.10 cells assessed as [35S]GTPgammaS binding relative to control. Format: functional, cell-based. In short, it runs like this:
as §1

The test system of series [12] is Rattus norvegicus. Nature of the series: Antinociceptive activity in Sprague-Dawley rat assessed as time required to maximum activity on reduction in infrared heat-induced paw withdrawal latency at 10 ug administered intrathecally. It counts as functional. In a few lines:
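Male Sprague-Dawley rats (200-225 g) fitted with a lumbar intrathecal catheter under ketamine/xylazine and given 5-7 days recovery. Dose of 10 μg in 5 μL i.t., followed by air bubble and saline flush. Radiant heat applied to left hind paw after 20 min acclimation, with 33.0 s cutoff. Baseline taken 30 min before dosing; […], mean ± SEM.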

For series [13], the system named is Plasma. Nature of the series: Metabolic stability in rat plasma after up to 6 hrs. It counts as ADME, cell-free. In short, it runs like this: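 DMSO stock diluted 1000-fold into rat plasma, giving 50 μg/mL final, and incubated at 37 °C. Aliquots taken at 1, 2, 4 and 6 h, proteins precipitated with acetonitrile, and remaining parent measured by HPLC. Three independent experiments, mean ± SD; half-life calculated.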

Chain of Substance-P receptor (Cavia porcellus) (P30547 whole entry): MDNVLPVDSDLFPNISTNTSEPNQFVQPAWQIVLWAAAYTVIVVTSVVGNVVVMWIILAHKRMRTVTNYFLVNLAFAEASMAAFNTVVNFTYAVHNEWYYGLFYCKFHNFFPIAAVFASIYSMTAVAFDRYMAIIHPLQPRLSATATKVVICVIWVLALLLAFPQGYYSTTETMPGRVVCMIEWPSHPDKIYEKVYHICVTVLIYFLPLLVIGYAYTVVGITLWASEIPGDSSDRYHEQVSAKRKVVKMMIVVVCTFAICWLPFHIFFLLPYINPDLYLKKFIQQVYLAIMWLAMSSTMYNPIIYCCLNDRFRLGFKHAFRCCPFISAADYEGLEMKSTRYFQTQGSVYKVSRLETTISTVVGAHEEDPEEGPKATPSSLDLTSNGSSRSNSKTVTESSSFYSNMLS
Chain of Delta-type opioid receptor (Mus musculus, UniProt P32300) (P32300 whole entry): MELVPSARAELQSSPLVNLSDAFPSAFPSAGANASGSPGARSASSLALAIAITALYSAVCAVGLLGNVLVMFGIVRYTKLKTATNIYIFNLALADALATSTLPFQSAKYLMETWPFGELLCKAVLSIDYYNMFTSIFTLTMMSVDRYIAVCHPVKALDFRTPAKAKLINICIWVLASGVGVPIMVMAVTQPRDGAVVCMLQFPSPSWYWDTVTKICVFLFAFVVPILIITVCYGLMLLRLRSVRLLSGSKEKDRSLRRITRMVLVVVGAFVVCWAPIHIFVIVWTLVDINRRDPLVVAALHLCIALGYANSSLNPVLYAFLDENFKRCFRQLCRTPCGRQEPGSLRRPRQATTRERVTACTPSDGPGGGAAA
Chain of Mu-type opioid receptor (Cavia porcellus, UniProt P97266) (P97266 whole entry): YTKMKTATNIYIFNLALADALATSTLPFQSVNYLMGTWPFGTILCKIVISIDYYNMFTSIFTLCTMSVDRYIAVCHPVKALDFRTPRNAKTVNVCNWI
Chain of Substance-P receptor (Homo sapiens, UniProt P25103) (P25103 whole entry): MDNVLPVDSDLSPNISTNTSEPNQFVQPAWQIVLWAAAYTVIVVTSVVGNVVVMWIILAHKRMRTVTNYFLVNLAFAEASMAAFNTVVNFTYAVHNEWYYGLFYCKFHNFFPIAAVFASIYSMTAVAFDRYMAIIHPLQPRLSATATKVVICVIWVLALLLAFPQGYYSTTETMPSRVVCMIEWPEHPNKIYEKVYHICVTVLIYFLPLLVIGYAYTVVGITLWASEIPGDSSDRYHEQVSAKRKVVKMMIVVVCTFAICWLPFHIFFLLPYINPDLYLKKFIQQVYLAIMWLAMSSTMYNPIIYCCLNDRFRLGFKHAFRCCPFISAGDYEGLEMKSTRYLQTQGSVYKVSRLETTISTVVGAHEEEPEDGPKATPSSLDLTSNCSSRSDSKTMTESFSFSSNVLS
Chain of Mu-type opioid receptor (Rattus norvegicus) (P33535 whole entry): as the sequence (P33535 whole entry) above

For the molecule `CCCC[C@H](NC(=O)[C@H](Cc1ccccc1)NC(=O)CNC(=O)[C@@H](C)NC(=O)[C@@H](N)Cc1c(C)cc(O)cc1C)C(=O)N1CCC[C@H]1C(=O)N[C@@H](CC(C)C)C(=O)N[C@@H](Cc1c[nH]c2ccccc12)C(=O)NCc1cc(C(F)(F)F)cc(C(F)(F)F)c1`, the IC50 in series [1] is 0.166 nM; in [3], 24 nM. In series [2] (read-out: pEC50 (converted)), the EC50 was 0.126 nM. For the same molecule, the Ke in [4] was 13 nM.

`CCCC[C@H](NC(=O)[C@H](Cc1ccccc1)NC(=O)CNC(=O)[C@@H](C)NC(=O)[C@@H](N)Cc1c(C)cc(O)cc1C)C(=O)N1CCC[C@H]1C(=O)N[C@@H](CC(C)C)C(=O)N[C@@H](Cc1c[nH]c2ccccc12)C(=O)N(C)Cc1cc(C(F)(F)F)cc(C(F)(F)F)c1`: the half-maximal inhibitory concentration (IC50) in [5] was 3.31 nM; in series [1], 0.468 nM; in series [7] it was 110 nM; in series [3], 0.977 nM; in series [8], 14 nM; in [10], 30.9 nM. The EC50 in series [6] (read-out: EC50) was 8 nM; in [2] (read-out: EC50) it was 2.3 nM; in series [2] (read-out: pEC50 (converted)), 7.08 nM. Moreover, in series [9], the Emax stood at 49%. In addition, in series [4], the Ke was 6.1 nM.

As for `CCCC[C@H](NC(=O)[C@H](Cc1ccccc1)NC(=O)CNC(=O)[C@@H](C)NC(=O)[C@@H](N)Cc1c(C)cc(O)cc1C)C(=O)N1CCC[C@H]1C(=O)N[C@@H](CC(C)C)C(=O)N[C@@H](Cc1c[nH]c2ccccc12)C(=O)NCc1cccc(C(F)(F)F)c1`, the IC50 in series [1] was 2.19 nM; in series [7], 22 nM; in [3], 8.51 nM; in [8] it was 8.7 nM; in series [10], 389 nM. Also, the Ki in series [1] came to 1 nM; in [10], 140 nM. Besides, the results for the maximal response (Emax) in series [11] and in series [9] were 17% and 50%, respectively. Besides, the values for the EC50 in series [2] (read-out: EC50) and in series [2] (read-out: pEC50 (converted)) were 0.2 nM and 0.437 nM, respectively. Also, the Ke in [4] came to 14 nM.

For the molecule `CCCC[C@H](NC(=O)[C@H](Cc1ccccc1)NC(=O)CNC(=O)[C@@H](C)NC(=O)[C@@H](N)Cc1c(C)cc(O)cc1C)C(=O)N1CCC[C@H]1C(=O)N[C@@H](CC(C)C)C(=O)N[C@@H](Cc1c[nH]c2ccccc12)C(=O)NCc1ccc(OC)c(OC)c1`, the concentration for half-maximal inhibition (IC50) in series [5] was 0.631 nM; in [1] it was 2 nM; in [7] it was 23 nM; in series [3], 0.316 nM; in series [8], 8.8 nM; in [10] it was 891 nM. Further, the Ki in series [1] was determined as 0.95 nM; in [3], 0.15 nM; in [10], 320 nM. Also, the Emax stood at 48% in [11] and 42% in series [9]. For the same molecule, the EC50 in series [6] (read-out: EC50) was 0.72 nM; in series [6] (read-out: pEC50 (converted)), 0.955 nM; in series [2] (read-out: EC50) it was 0.6 nM. For the same molecule, the Ke in [4] worked out at 24 nM.

Regarding `CSCC[C@H](NC(=O)[C@H](Cc1ccccc1)NC(=O)CNC(=O)[C@@H](C)NC(=O)[C@@H](N)Cc1ccc(O)cc1)C(=O)N1CCC[C@H]1C(=O)N[C@@H](CC(C)C)C(=O)N[C@@H](Cc1c[nH]c2ccccc12)C(=O)NCc1cc(C(F)(F)F)cc(C(F)(F)F)c1`, the Time in [12] is 15 min.

As to `CN1CC[C@]23c4c5ccc(O)c4O[C@H]2[C@@H](O)C=C[C@H]3[C@H]1C5` [MORPHINE], in series [12], the Time amounted to 20 min.

`CSCC[C@H](NC(=O)[C@H](Cc1ccccc1)NC(=O)CNC(=O)[C@@H](C)NC(=O)[C@@H](N)Cc1c(C)cc(O)cc1C)C(=O)N1CCC[C@H]1C(=O)N[C@@H](CC(C)C)C(=O)N[C@@H](Cc1c[nH]c2ccccc12)C(=O)NCc1cc(C(F)(F)F)cc(C(F)(F)F)c1`: the half-inhibitory concentration (IC50) in series [5] is 4.27 nM; in series [1], 0.0182 nM; in series [3], 0.38 nM; in series [10], 5.13 nM. Also, the Stability result in series [13] is given as “Stable”. In addition, in series [4], the Ke came out at 7.5 nM.
